NF-kB expr up – activators of NF-kB expression in neurons, primary screen, cell-based, HTS; human neuronal cells, NF-kB reporter expression; stronger effect = higher value; fold change at 12.5 µM; 1.6% of 190,000 active; AID 1239, 2008; in the data active = fold change above about 3.3
STAT1 activator – STAT1 signaling activators, primary screen, cell-based, HTS, luciferase reporter; NIH 3T3 STAT1-luciferase reporter, IFN-gamma, luminescence; 100% = IFN-gamma alone, no compound; activation (% of control), % at 5.5 µM; 2.6% of 200,000 active;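 active = activation above the screen-wide mean activation plus 3 SD, cut at about 130% in these data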;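 also: raw ratio to IFN-gamma control signal so 100% means no change and 0% no light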
Wee1 stabilizer – Wee1 degradation inhibitors, primary screen, cell-based, HeLa, Wee1K328M-luciferase, luminescence. AID 1321, 2008. reporter increase, % at 5 µM. 1.2% of 220,000 active. HeLa Luc-Wee1K328M stability; 100% = proteasome inhibitor MG132 effect. Wee1-like protein kinase (Homo sapiens), P30291;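 active = activation above the mean of all tested compounds plus 3 SD, set per screening run, cut at about 8.8% in these data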;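 also: cells exposed to compound for 20 h before luminescence read; 0% = DMSO alone and 100% = MG132 at 30 µM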
Target sequence (P30291 whole entry K328M): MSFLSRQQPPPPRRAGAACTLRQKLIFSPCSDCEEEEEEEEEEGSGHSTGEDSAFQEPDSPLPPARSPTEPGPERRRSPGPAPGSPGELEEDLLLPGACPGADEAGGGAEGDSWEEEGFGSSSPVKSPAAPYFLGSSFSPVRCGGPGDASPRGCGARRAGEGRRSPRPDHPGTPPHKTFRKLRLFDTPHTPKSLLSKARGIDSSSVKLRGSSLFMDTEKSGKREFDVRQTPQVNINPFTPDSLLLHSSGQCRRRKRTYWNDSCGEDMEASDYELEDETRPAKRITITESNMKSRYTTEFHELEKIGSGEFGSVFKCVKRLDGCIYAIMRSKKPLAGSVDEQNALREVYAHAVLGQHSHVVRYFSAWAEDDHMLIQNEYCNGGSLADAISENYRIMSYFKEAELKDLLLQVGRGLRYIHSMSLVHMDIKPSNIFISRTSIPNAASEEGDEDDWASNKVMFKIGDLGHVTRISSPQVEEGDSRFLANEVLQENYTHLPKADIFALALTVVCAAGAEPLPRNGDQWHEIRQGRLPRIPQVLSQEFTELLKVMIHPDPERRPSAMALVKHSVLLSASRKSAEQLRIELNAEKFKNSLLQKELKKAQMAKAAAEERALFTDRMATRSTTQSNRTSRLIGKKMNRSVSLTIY
p97 ATPase inh – inhibitors of human p97 ATPase, primary screen, biochemical | Transitional endoplasmic reticulum ATPase (Homo sapiens), P55072 | recombinant p97 ATPase, Kinase-Glo ATP luminescence, 3 h | inhibition, % at 8 µM | 0.42% of 220,000 active | AID 1481, 2009; in the data active = inhibition above about 15%;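 also: 0% = DMSO vehicle and 100% = wells lacking enzyme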
Mdm2 ligase inh – MDM2-luciferase reporter signal enhancers, primary screen, MDM2 E3 ligase inhibitor project, cell-based, luminescence, 1536-well | 0.11% of 210,000 active | signal enhancement, % at 5 µM | cell-based MDM2 ubiquitination luciferase reporter, 2 h; 0 = plate control, 100 = twice control, blank-subtracted;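 active = signal enhancement of 30% or more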;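 also: luminescence tracks abundance of the self-degrading MDM2-luciferase fusion protein; higher signal means inhibition of MDM2 E3 ligase activity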
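System: stable MDM2–luciferase fusion reporter cells / Input: 2000 cells seeded into each well / Schedule: 4 h settle plus 2 h compound, 37 °C / Compound: single-point 5 µM / Buffer or medium: cells held in DMEM / Benchmarks: control and blank well means / Evaluation: percent signal gain over controls, blank-subtracted / Measured by: luciferase luminescence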
APP 5'UTR act – activators of APP 5'UTR luciferase reporter, primary screen, SH-SY5Y cells; SH-SY5Y APP 5'UTR luciferase reporter, luminescence; zero percent = DMSO vehicle wells; activation, % at 2 µM; 1% of 190,000 active; AID 1276, 2008;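 active = activation above a set limit, based on mean plus 3 SD of controls, cut at about 140% in these data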
STAT1 activ conf – STAT1 signaling activators, confirmation, cell-based, HTS, luciferase reporter. 97% of 1,200 active. activation (% of control), % at 5.7 µM. NIH 3T3 STAT1-luciferase reporter, IFN-gamma potentiation, luminescence; 100% = IFN-gamma EC80 alone, no compound. shares compounds with STAT1 activator;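 active = activation above a set limit carried over from the earlier primary STAT1 screen, cut at about 140% in these data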;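 also: simple ratio to median IFN-gamma plus DMSO wells so 0% means no light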
NFkB act – NF-kB reporter activators, TNF-alpha stimulated, counter-screen for STAT1 activator project, cell-based, HEK293T, luciferase luminescence. 100% = TNF-alpha with vehicle only. 43% of 1,200 active. shares compounds with STAT1 activator. activation (% of control), % at 5.7 µM;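 active = activation above the mean of solvent-only control wells plus 3 SD, set per campaign, cut at about 130% in these data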;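 also: TNF-alpha given at a submaximal dose yielding about 80% of full reporter signal; values are well signal over median control so 100% means no change and 0% no light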
STAT3 act STAT1c – STAT3 reporter activation by STAT1 hits, confirmation, counter-screen for STAT1 activator project, U3A cells, luciferase, luminescence; shares compounds with STAT1 activator; IL-6; cells lack STAT1; 100 = IL-6 alone, no compound effect; activation (% of control), % at 5.7 µM; 46% of 1,200 active; AID 1316, 2008;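 active = activation above the solvent-only control well mean plus 3 SD, set per plate batch, cut at about 110% in these data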;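 also: 0% = no luminescence and 100% = median IL-6 plus DMSO wells; higher means more STAT3 reporter activation so hits are non-selective activators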
* marks the source's active call; other numbers are inactive results; · = not tested or not shown. The list is not random: actives were taken first. Their share in the collection is about 4.6%.

SMILES	NF-kB expr up	STAT1 activator	Wee1 stabilizer	p97 ATPase inh	Mdm2 ligase inh	APP 5'UTR act	STAT1 activ conf	NFkB act	STAT3 act STAT1c
CC1(C2CC2)NC(=O)N(CC(=O)Nc2ccccc2-c2ccccc2)C1=O (centres undefined)	1.6	100.8	-0.7	-2.2	-8.7	-12.2	·	·	·
O=C(CSc1ccccn1)Nc1nc2ccccc2s1	1.93	112.2	1.2	3.8	3.8	0.6	·	·	·
O=C(Nc1cccc(Cl)c1)c1ccc2c(=O)n3c(nc2c1)CCCCC3	2.7	162.1*	2.1	3.1	-31.0	202.3*	180.5*	124.4	96.3
CCOC(=O)c1cnc(SCCc2ccccc2)nc1N	6.91*	165.1*	1.1	-6.5	·	190.2*	188.6*	130.8	118.7*
COc1ccc(S(=O)(=O)N2CCCCCC2)cc1N(C)S(=O)(=O)c1ccc(C)cc1	0.54	92.4	0.5	3.3	-10.0	2.3	·	·	·
CC(C)OC(=O)CSc1nnc(-c2ccccn2)n1N	·	·	0.4	5.1	0.0	·	·	·	·
Fc1ccc(/C=N/NC2=Nc3cccc4cccc2c34)cc1	2.17	167.4*	6.1	1.7	1.7	166.6*	200.5*	136.9*	152.9*
CCOc1ccc(NC2c3ccccc3C(=O)N2Cc2ccc3c(c2)OCO3)cc1 (centres undefined)	1.27	93.9	-1.4	2.5	-14.7	-4.6	·	·	·
C=CCSc1nnc2c(n1)[nH]c1c(C)cccc12	2.39	154.2*	5.6	-2.2	-29.9	119.3	176.0*	118.1	88.9
NC(=O)C1=C[C@H](C2CCCCC2)C[C@H](OCc2ccc(CO)cc2)O1	3.84*	171.0*	3.2	2.9	·	125.5	162.9*	141.7*	163.5*
N#Cc1nc(Cc2cccc3ccccc23)oc1NCCCN1CCOCC1	1.01	97.9	-1.9	-1.6	-7.8	10.2	·	·	·
COc1cc(OC)nc(-n2ncc(Br)c(Br)c2=O)n1	1.07	240.4*	-1.1	2.0	10.6	-94.1	272.6*	86.7	95.2
CC1CN(c2ccc(Cl)cc2[N+](=O)[O-])CCN1S(C)(=O)=O (centres undefined)	1.33	103.0	6.2	5.8	8.0	15.9	·	·	·
Nc1c(C(=O)c2ccccc2)oc2ccc(Br)cc12	3.97*	155.1*	0.1	3.4	-15.9	124.0	187.9*	136.5*	129.6*
CCOC(=O)c1sc2nc(-c3ccccc3)ccc2c1N	2.25	173.8*	10.5*	3.4	-26.3	174.2*	271.6*	119.2	94.1
Cc1onc(C(=O)NN)c1C(=O)Nc1ncc(C(F)(F)F)cc1Cl	1.25	96.9	-1.5	3.5	1.1	2.0	·	·	·
O=C(CNC(=O)c1ccc(S(=O)(=O)N2CCCC2)cc1)N/N=C/c1ccc(Cl)cc1Cl	0.89	84.7	-2.8	-4.9	-2.3	3.8	·	·	·
CC1=CC(C)(C)N2C(=O)C3(NCCc4c3[nH]c3ccccc43)c3cccc1c32 (centres undefined)	1.01	105.1	-2.5	2.0	-0.4	-4.1	·	·	·
COc1ccc(NC(=S)NNc2ccc(S(=O)(=O)Nc3ccccc3C(=O)O)cc2[N+](=O)[O-])cc1	·	·	0.1	-0.1	-38.4	·	·	·	·
O=C(CCOc1ccc(F)cc1)Nc1nccs1	·	·	1.9	-1.3	-15.7	·	·	·	·

Screening results: PubChem, several laboratories
